Article PMC4486003 (Biomaterials, 2015)
Values belong to the molecule of their own block, whether it stands above or below them.

What was measured:
[1] = tested on: hole B; conditions: knob B mimic derived from chicken; ref [19], [20]; cited from earlier work
[2] = tested on: fibrin network; conditions: cited from earlier work
[3] = molecular target: T1, fibrinogen Fragment D (Homo sapiens, UniProt P02671+P02675+P02679); assay: Surface plasmon resonance; format: binding; conditions: SPR; concentrations 5 μM to 1.5 mM
T1 sequence (P02675 164-491 limits assumed): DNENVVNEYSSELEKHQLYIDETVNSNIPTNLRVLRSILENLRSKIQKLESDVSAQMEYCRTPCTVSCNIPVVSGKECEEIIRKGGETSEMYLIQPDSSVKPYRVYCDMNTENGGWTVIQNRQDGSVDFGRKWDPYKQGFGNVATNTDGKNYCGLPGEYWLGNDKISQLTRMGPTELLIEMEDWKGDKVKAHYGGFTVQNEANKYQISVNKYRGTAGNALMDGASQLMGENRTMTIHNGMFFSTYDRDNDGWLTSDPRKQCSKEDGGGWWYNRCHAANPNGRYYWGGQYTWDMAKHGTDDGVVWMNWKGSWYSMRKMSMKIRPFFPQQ
T1 sequence (P02679 89-432 partner limits assumed): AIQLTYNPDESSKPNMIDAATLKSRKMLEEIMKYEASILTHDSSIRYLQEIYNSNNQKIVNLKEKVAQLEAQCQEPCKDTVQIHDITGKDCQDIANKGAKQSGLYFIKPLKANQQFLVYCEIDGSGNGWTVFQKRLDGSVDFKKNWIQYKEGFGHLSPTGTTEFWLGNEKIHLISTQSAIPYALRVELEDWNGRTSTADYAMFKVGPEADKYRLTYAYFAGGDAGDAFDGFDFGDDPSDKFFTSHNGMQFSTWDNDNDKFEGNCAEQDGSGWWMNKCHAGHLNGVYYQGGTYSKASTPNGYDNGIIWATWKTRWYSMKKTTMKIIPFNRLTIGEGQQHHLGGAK
T1 sequence (P02671 124-225 partner limits assumed): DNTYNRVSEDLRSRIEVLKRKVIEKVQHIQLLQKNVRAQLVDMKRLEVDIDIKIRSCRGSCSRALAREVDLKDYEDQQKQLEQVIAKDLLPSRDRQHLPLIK
Procedure, shortened: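 Fragment D came from human fibrinogen (2 mg/mL) digested overnight at room temperature with plasmin (0.1 U/mL), then isolated on GPRPAA beads. It was covalently coupled to self-assembled-monolayer gold chips to about 1500 RU in 3 flow cells, with 1 reference cell. Test compound was run at five concentrations (5 μM–1.5 mM) in duplicate: 25 μL/min for 4 min, then 5 min dissociation. Kinetic models were fitted and judged by residuals.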

[4] = tested on: single fibrin fibers; assay: Single fibrin fiber breaking strain/extensibility; set-up: species or system human; conditions: for average single fiber breaking strain: percentage of original fiber length, 305 nm/s
Procedure, shortened: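 Fibrinogen and test compound were preincubated at 37°C for 15 min at pH 7.4 (140 mM NaCl, 10 mM HEPES, 5 mM CaCl₂); test compound finals were 1 mM, 250 μM and 100 μM. Thrombin and FXIII were added (finals: fibrinogen 3.2 μM, 0.3 NIH u/ml, 9.00 Loewy u/ml). Clots formed 75 min on striated substrates and were bead-labelled. An AFM tip stretched single fibers at 305 nm/s until rupture. Strain = (L′−L_initial)/L_initial, given as % of original length.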

[5] = molecular target: T2, fibrin polymerization (Homo sapiens, UniProt P02671+P02675+P02679); assay: Percent clottable protein; format: biochemical; conditions: from percent clottability
T2 sequence (P02675 45-491 limits assumed): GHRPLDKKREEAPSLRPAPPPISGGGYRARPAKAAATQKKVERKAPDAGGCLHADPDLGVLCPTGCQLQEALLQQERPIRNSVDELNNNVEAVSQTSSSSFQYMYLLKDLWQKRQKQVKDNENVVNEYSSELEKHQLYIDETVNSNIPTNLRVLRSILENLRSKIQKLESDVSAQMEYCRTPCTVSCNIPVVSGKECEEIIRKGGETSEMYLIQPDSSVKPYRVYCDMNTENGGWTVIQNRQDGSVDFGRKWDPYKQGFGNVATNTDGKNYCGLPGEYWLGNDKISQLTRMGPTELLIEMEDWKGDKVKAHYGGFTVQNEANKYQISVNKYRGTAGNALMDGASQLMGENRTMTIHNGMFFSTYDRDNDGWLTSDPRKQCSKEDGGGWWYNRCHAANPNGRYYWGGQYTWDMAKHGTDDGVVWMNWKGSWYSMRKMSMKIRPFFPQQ
T2 sequence (P02679 27-433 partner limits assumed): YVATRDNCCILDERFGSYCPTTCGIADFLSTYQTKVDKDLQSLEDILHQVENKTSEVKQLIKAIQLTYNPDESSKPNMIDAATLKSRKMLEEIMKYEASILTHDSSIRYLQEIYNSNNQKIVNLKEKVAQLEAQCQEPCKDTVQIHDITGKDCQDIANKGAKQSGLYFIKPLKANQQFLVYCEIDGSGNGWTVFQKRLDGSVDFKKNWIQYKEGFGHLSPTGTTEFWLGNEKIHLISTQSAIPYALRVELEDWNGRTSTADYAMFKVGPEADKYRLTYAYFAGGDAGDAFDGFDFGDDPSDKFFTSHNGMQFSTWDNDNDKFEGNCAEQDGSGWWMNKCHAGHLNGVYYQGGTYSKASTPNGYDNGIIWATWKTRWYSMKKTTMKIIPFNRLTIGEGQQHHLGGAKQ
T2 sequence (P02671 36-866 partner limits assumed): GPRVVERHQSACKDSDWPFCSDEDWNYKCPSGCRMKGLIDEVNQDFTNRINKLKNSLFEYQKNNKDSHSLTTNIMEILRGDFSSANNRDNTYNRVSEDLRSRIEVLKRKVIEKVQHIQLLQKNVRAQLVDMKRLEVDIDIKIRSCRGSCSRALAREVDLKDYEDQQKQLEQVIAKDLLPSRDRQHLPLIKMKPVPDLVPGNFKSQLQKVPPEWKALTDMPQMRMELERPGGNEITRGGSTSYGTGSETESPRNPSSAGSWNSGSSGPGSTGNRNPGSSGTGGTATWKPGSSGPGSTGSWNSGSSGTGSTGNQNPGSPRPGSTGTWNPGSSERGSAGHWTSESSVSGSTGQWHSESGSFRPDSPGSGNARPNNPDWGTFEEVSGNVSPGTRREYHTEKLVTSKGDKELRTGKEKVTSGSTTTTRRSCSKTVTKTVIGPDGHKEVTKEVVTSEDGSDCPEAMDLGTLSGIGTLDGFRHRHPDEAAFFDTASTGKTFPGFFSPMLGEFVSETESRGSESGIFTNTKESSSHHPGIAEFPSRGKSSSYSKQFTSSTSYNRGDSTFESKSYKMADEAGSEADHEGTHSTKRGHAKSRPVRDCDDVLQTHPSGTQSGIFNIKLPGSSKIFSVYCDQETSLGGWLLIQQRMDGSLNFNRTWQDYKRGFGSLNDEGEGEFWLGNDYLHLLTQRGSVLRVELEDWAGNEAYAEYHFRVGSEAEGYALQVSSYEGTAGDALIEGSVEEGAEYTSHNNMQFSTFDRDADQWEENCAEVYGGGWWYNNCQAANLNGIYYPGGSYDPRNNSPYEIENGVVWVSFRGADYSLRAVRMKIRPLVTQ
Procedure, shortened: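 Test compound at final 1, 0.25 or 0.1 mM was added to clots at pH 7.4 (25 mM HEPES, 150 mM NaCl) with final fibrinogen 1 mg/mL, thrombin 0.25 U/mL and CaCl₂ 5 mM. A350 was read every minute for 1 h. Clot liquor was then assayed for total protein (Quant-it). Percent clottable protein was computed against fibrinogen-only, no-thrombin samples.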

[6] = tested on: fibrin polymerization; conditions: high concentrations; ref [15]; cited from earlier work
[7] = molecular target: human fibrinogen Fragment D (human); assay: SPR
[8] = 1:1 molar ratio fibrinogen:knob mimic, ref [11]

Molecule: AHRP
- binding specificity [1]: only bind to hole B

Molecule: AHRPYAAC-PEG
- complex modulus (G*) [2, 8]: increased the complex modulus
- susceptibility to degradation [2, 8]: decreased susceptibility to degradation
- binding to fragment D (in words) [3]: at a minimum, micromolar concentrations of PEGylated knob B peptides are required to observe binding to fibrinogen
- average single fiber breaking strain ([4]; 100 μM): 171%
- average single fiber breaking strain ([4]; 250 μM): 164%
- average single fiber breaking strain ([4]; 1 mM): 202%
- increase of average breaking strain vs unmodified fibrin fibers ([4]; 1 mM, stretched at 305 nm/s): 20%
- fiber extensibility (in words) ([4]; concentrations above its Kd): increase extensibility of fibers
- fiber extensibility (in words) ([4]; concentrations near its Kd): decreases the extensibility of fibers

Molecule: GHRPY [reference compound]
- network structure and fibrinolysis ([2]; bovine knob B mimic, ref [18], [21]): altered network structure and delayed fibrinolysis

- effect on polymerization (in words) ([5]; all concentrations tested): not significantly affected
Molecule: GPSPFPAC

- inhibition of polymerization (in words) ([5]; 1 mM): significantly inhibited
Molecule: GPSPFPAC-PEG

Molecule: Gly-Pro-Arg-Pro [GPRP]
- fibrin polymerization [6]: polymerization is inhibited

- Kd1 (2-site model, higher-affinity site, assumed knob B:hole b) [7]: 57 µM
B1: PEGylated knob B peptide AHRPYAAC-PEG (peptide)
peptide: AHRPYAAC
modifications: not fully specified; 5 kDa maleimide-PEG conjugated to the cysteine-terminated peptide
